In brackets after ≈: the same amount, converted by molar mass. Activity calls are given as the source filed them. No cut-off for these calls is given here.
Assays:
[1] = system: Staphylococcus aureus; assay: Inhibition of cell division in penicillin-susceptible Staphylococcus aureus ATCC 25923 at 2048 to 4096 ug/ml after 5 hrs by phase-contrast light microscopy analysis; assay type: functional, organism-based
[2] = system: Bacillus subtilis; assay: Inhibition of cell division in penicillin-susceptible Bacillus subtilis ATCC 9372 at 2048 to 4096 ug/ml after 5 hrs by phase-contrast light microscopy analysis; assay type: functional, organism-based
[3] = system: Streptococcus pyogenes; assay: Antibacterial activity against penicillin-susceptible Streptococcus pyogenes after 24 hrs by broth microdilution method; assay type: functional
Procedure, shortened: (§1)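 MIC by broth microdilution following the NCCLS standard method. Test strains were penicillin-susceptible: B. subtilis ATCC9372, S. aureus ATCC25923, S. pneumoniae ATCC49619 and Streptococcus pyogenes PS.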

[4] = system: Streptococcus pneumoniae; assay: Antibacterial activity against penicillin-susceptible Streptococcus pneumoniae ATCC 49619 after 24 hrs by broth microdilution method; assay type: functional; settings: ATCC 49619, 24 h; procedure, shortened: as §1
[5] = system: Staphylococcus aureus; assay: Antibacterial activity against penicillin-resistant Staphylococcus aureus clinical isolate after 24 hrs by broth microdilution method; assay type: functional
Procedure, shortened: (§2)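 MIC by standard broth microdilution following NCCLS recommendations. S. aureus ATCC29213 is a […] strain. The S. aureus PR strain is a penicillin-resistant clinical isolate that has not been characterized. The MIC was taken as the in vitro antibacterial activity value.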

[6] = system: Staphylococcus aureus; assay: Antibacterial activity against penicillin-susceptible Staphylococcus aureus ATCC 25923 after 24 hrs by broth microdilution method; assay type: functional; settings: ATCC 25923, 24 h; procedure, shortened: as §1
[7] = system: Staphylococcus aureus; assay: Antibacterial activity against […] Staphylococcus aureus ATCC 29213 after 24 hrs by broth microdilution method; assay type: functional; settings: ATCC 29213, 24 h; procedure, shortened: as §2
[8] = system: Bacillus subtilis; assay: Antibacterial activity against penicillin-susceptible Bacillus subtilis ATCC 9372 after 24 hrs by broth microdilution method; assay type: functional; settings: ATCC 9372, 24 h; procedure, shortened: as §1
[9] = system: Staphylococcus aureus; assay: Inhibition of cell division in penicillin-susceptible Staphylococcus aureus ATCC 25923 assessed as lowest concentration required to ballooning after 5 hrs by phase-contrast light microscopy analysis; assay type: functional
Procedure, shortened: (§3)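 Cell morphology of B. subtilis ATCC9372 or S. aureus ATCC25923 was examined by phase-contrast light microscopy. The value recorded is the lowest compound concentration at which B. subtilis filamentation or S. aureus ballooning appeared. This is taken as on-target cell division inhibition.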

[10] = system: Bacillus subtilis; assay: Inhibition of cell division in penicillin-susceptible Bacillus subtilis ATCC 9372 assessed as lowest concentration required to filamentation after 5 hrs by phase-contrast light microscopy analysis; assay type: functional; procedure, shortened: as §3
[11] = system: Staphylococcus aureus; assay: Ratio of compound MIC to 3-MBA MIC for penicillin-resistant Staphylococcus aureus clinical isolate; assay type: functional
[12] = system: Staphylococcus aureus; assay: Ratio of compound MIC to 3-MBA MIC for penicillin-susceptible Staphylococcus aureus ATCC 25923; assay type: functional
[13] = system: Bacillus subtilis; assay: Ratio of compound MIC to 3-MBA MIC for penicillin-susceptible Bacillus subtilis ATCC 9372; assay type: functional

| Compound | inhibition [1] | inhibition [2] | MIC [3] [µg/mL] | MIC [4] [µg/mL] | MIC [5] [µg/mL] | MIC [6] [µg/mL] | MIC [7] [µg/mL] | MIC [8] [µg/mL] | INH [9] [µg/mL] | INH [10] [µg/mL] | Ratio [11] | Ratio [12] | Ratio [13] |
| --- | --- | --- | --- | --- | --- | --- | --- | --- | --- | --- | --- | --- | --- |
| Cc1nc2ccccc2n1CCCCOc1cccc(C(N)=O)c1 | inactive | inactive | > 128 | > 128 | > 128 | 1020 (≈ 3170 µM) | > 128 | 1020 (≈ 3170 µM) | – | – | – | – | – |
| NC(=O)c1cccc(OCCCOc2ccccc2)c1 | – | – | > 128 | > 128 | > 128 | 1020 (≈ 3770 µM) | > 128 | 32 (≈ 118 µM) | 1024 | 8 | – | – | – |
| NC(=O)c1cccc(OCCCCOc2ccc([N+](=O)[O-])cc2)c1 | – | – | > 128 | > 128 | > 128 | 1020 (≈ 3100 µM) | > 128 | 32 (≈ 96.9 µM) | 512 | 32 | – | – | – |
| NC(=O)c1cccc(OCCCCn2ccnc2)c1 | – | – | > 128 | > 128 | > 128 | 256 (≈ 987 µM) | > 128 | 128 (≈ 494 µM) | 128 | 128 | – | – | – |
| NC(=O)c1cccc(OCCCCl)c1 | – | – | > 128 | > 128 | 64 (≈ 300 µM) | 64 (≈ 300 µM) | 64 (≈ 300 µM) | 128 (≈ 599 µM) | 64 | 64 | – | – | – |
| NC(=O)c1cccc(OCCCCCl)c1 | – | – | > 128 | > 128 | 8 (≈ 35.1 µM) | 8 (≈ 35.1 µM) | 8 (≈ 35.1 µM) | 32 (≈ 141 µM) | 32 | 16 | 512 | 256 | – |
| CCCCOCCCCCOc1cccc(C(N)=O)c1 | – | – | > 128 | > 128 | 8 (≈ 28.6 µM) | 8 (≈ 28.6 µM) | 4 (≈ 14.3 µM) | 8 (≈ 28.6 µM) | 16 | 8 | – | 256 | 512 |
| COc1cccc(C(N)=O)c1 | inactive | – | > 128 | > 128 | 4100 (≈ 27100 µM) | 2050 (≈ 13500 µM) | 2050 (≈ 13500 µM) | 4100 (≈ 27100 µM) | – | 512 | – | – | – |
| NC(=O)c1cccc(OCCCCSc2nc3ccccc3s2)c1 | – | – | > 128 | > 128 | > 128 | 1020 (≈ 2860 µM) | > 128 | 128 (≈ 357 µM) | 512 | 128 | – | – | – |
| NC(=O)c1cccc(OCCSc2nc3ccccc3s2)c1 | – | – | > 128 | > 128 | > 128 | 2050 (≈ 6200 µM) | > 128 | 32 (≈ 96.8 µM) | 1024 | 16 | – | – | – |
| NC(=O)c1cccc(OCCCCBr)c1 | – | – | > 128 | > 128 | 8 (≈ 29.4 µM) | 8 (≈ 29.4 µM) | 8 (≈ 29.4 µM) | 16 (≈ 58.8 µM) | 8 | 8 | 512 | 256 | 256 |
| NC(=O)c1cccc(OCCCn2cncn2)c1 | – | – | > 128 | > 128 | > 128 | 2050 (≈ 8320 µM) | > 128 | 32 (≈ 130 µM) | 1024 | 16 | – | – | – |
| NC(=O)c1cccc(O)c1 | – | – | > 128 | > 128 | 4100 (≈ 29900 µM) | 4100 (≈ 29900 µM) | 4100 (≈ 29900 µM) | 512 (≈ 3730 µM) | 4096 | 4096 | – | – | – |
| NC(=O)c1cccc(OCCCOc2ccc(Cl)cc2)c1 | – | – | > 128 | > 128 | > 128 | 1020 (≈ 3350 µM) | > 128 | 16 (≈ 52.3 µM) | 512 | 4 | – | – | – |
| NC(=O)c1cccc(OCCCOc2ccc([N+](=O)[O-])cc2)c1 | – | – | > 128 | > 128 | > 128 | 1020 (≈ 3240 µM) | > 128 | 4 (≈ 12.6 µM) | 512 | 4 | – | – | – |

Reference: ChEMBL document CHEMBL2401679, “Synthesis and on-target antibacterial activity of novel 3-elongated arylalkoxybenzamide derivatives as inhibitors of the bacterial cell division protein FtsZ” (2013)
